ChEMBL document CHEMBL1135907, “Novel 5-substituted 2,4-thiazolidinedione and 2,4-oxazolidinedione derivatives as insulin sensitizers with antidiabetic activities” (J Med Chem, 2002)

Experiments:
Mus musculus [1] = species on record: Mus musculus; assay: Effective dose for 25% reduction in plasma lipid-lowering activity in KKAy mice; type: functional
In short: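 Male/female not stated; KKAy mice, 9–13 weeks old, fed powdered CE-2 chow 3 d, grouped (five per group) by blood glucose. Compounds given as dietary admixture at three levels (0.01, 0.005 or 0.001% in diet) for 4 d. Orbital-vein plasma triglyceride measured enzymatically as % reduction vs control; dose (mg/kg/d) from food intake and body weight; ED25 by linear regression.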

Rattus norvegicus [2] = species on record: Rattus norvegicus; assay: (§1) Effective dose for 25% reduction in glucose-lowering activity in Wistar fatty rats; type: functional
In short: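 Wistar fatty rats, 10–15 weeks old, grouped five per group by plasma glucose and triglyceride. Compound suspended in 0.5% methyl cellulose, given orally by stomach tube once daily for 6 d at three concentrations. Animals had CE-2 pellets and water ad libitum. Plasma glucose measured enzymatically on tail-vein blood. ED25 (mg/kg/d) for 25% reduction from control derived by linear regression over the three doses.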

[3] = Plasma glucose-lowering activity at a dosage of 0.005% in the diet in KKA(y) mice.; type: functional, Mus musculus
In short: (§2)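 KKAy mice (9–13 weeks old), five per group, grouped by blood glucose after 3 d on powdered CE-2 chow. Dietary admixture at 0.001, 0.005 or 0.01% for 4 d, food and water ad libitum. Orbital-vein plasma glucose measured enzymatically and expressed as maximum percent reduction versus control; Dunnett's test.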

[4] = Plasma lipid-lowering activity at a dosage of 0.01% in the diet in KKAy mice; type: functional, Mus musculus
In short: (§3)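 KKAy mice (9–13 weeks old), five per group, on powdered CE-2 diet containing compound at 0.001, 0.005 or 0.01% for 4 d. Plasma triglyceride from orbital-vein blood measured enzymatically and reported as maximum percent reduction from control; Dunnett's test; less than 10% reduction flagged.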

[5] = Plasma lipid-lowering activity at a dosage of 0.005% in the diet in KKA(y) mice.; type: functional, Mus musculus; in short: as §3
Mus musculus [6] = species on record: Mus musculus; assay: Plasma glucose-lowering activity at a dosage of 0.01% in the diet in KKAy mice; type: functional; in short: as §2
RXR alpha/PPAR gamma = biological target: T1, RXR alpha/PPAR gamma (Homo sapiens, UniProt P19793+P37231); assay: Transcriptional activation in COS cells expressing PPAR gamma and RXR alpha
T1 sequence (P37231 whole entry): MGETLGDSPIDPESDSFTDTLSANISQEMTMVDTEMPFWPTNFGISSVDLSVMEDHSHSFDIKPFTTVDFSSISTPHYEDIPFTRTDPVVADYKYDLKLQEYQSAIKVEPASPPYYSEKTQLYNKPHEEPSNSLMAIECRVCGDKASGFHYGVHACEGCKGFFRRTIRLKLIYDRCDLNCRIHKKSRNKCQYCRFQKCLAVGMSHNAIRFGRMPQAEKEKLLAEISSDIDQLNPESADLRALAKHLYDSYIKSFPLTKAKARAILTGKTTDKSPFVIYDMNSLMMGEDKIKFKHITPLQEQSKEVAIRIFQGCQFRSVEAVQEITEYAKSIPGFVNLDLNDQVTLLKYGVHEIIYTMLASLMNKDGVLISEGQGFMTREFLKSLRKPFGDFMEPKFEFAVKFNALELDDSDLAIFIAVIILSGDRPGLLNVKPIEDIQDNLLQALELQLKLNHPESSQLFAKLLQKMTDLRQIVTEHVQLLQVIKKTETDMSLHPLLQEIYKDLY
T1 sequence (P19793 whole entry): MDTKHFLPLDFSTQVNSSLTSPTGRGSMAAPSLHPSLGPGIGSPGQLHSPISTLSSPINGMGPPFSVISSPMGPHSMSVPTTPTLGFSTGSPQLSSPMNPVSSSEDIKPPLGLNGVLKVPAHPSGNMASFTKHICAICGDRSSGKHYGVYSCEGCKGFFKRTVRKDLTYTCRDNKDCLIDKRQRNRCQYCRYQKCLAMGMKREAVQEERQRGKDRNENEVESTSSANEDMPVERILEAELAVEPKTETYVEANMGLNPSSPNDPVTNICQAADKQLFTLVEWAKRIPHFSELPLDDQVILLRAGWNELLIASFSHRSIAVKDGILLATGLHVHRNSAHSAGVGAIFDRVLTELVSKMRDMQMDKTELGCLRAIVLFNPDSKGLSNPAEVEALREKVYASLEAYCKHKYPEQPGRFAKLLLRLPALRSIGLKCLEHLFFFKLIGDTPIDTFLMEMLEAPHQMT

Rattus norvegicus [7] = species on record: Rattus norvegicus; assay: as §1; type: functional; remark: listed apart in the source
In short: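 Wistar fatty rats (10–15 weeks old), five per group, allocated by plasma glucose and triglyceride. Oral dosing by stomach tube once daily for 6 d at three doses, suspended in 0.5% methyl cellulose; CE-2 pellets and water ad libitum. Tail-vein plasma glucose measured; ED25 taken from the three-dose response by linear regression.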

Mus musculus [8] = species on record: Mus musculus; assay: Effective dose for 25% reduction in plasma glucose-lowering activity in KKAy mice; type: functional
In short: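 KKAy mice (9–13 weeks old), five per group, allocated by blood glucose after 3 d on powdered CE-2 chow. Compounds given as dietary admix at three levels chosen from first screening, 4 d ad libitum. Orbital-vein plasma glucose assayed enzymatically. Dose in mg/kg/d computed from food intake and body weight; ED25 derived by linear regression.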

Rattus norvegicus [9] = assay: Plasma concentration at a dose of 1 mg/kg in Jc1SD rats after intravenous administration upon racemisation after 15 min; type: functional, organism-based; parameters: dose 1 mg/kg
Rattus norvegicus [10] = assay: Plasma concentration at a dose of 1 mg/kg in Jc1SD rats after intravenous administration upon racemisation after 30 min; type: functional, organism-based; parameters: dose 1 mg/kg
Rattus norvegicus [11] = assay: Plasma concentration at a dose of 1 mg/kg in Jc1SD rats after intravenous administration upon racemisation after 120 min; type: functional, organism-based; parameters: dose 1 mg/kg
Rattus norvegicus [12] = assay: Plasma concentration of enantiomer at a dose of 1 mg/kg in Jc1SD rats after intravenous administration upon racemisation after 30 min; type: functional, organism-based; parameters: dose 1 mg/kg
Rattus norvegicus [13] = assay: Plasma concentration of enantiomer at a dose of 1 mg/kg in Jc1SD rats after intravenous administration upon racemisation after 120 min; type: functional, organism-based; parameters: dose 1 mg/kg
Rattus norvegicus [14] = assay: Plasma concentration at a dose of 1 mg/kg in Jc1SD rats after intravenous administration upon racemisation after 10 min; type: functional, organism-based; parameters: dose 1 mg/kg
Rattus norvegicus [15] = assay: Plasma concentration at a dose of 1 mg/kg in Jc1SD rats after intravenous administration upon racemisation after 5 min; type: functional, organism-based; parameters: dose 1 mg/kg
Rattus norvegicus [16] = assay: Plasma concentration of enantiomer at a dose of 1 mg/kg in Jc1SD rats after intravenous administration upon racemisation after 15 min; type: functional, organism-based; parameters: dose 1 mg/kg
Rattus norvegicus [17] = assay: Plasma concentration of enantiomer at a dose of 1 mg/kg in Jc1SD rats after intravenous administration upon racemisation after 60 min; type: functional, organism-based; parameters: dose 1 mg/kg
Rattus norvegicus [18] = assay: Plasma concentration at a dose of 1 mg/kg in Jc1SD rats after intravenous administration upon racemisation after 60 min; type: functional, organism-based; parameters: dose 1 mg/kg
Rattus norvegicus [19] = assay: Plasma concentration of enantiomer at a dose of 1 mg/kg in Jc1SD rats after intravenous administration upon racemisation after 5 min; type: functional, organism-based; parameters: dose 1 mg/kg
Rattus norvegicus [20] = assay: Plasma concentration of enantiomer at a dose of 1 mg/kg in Jc1SD rats after intravenous administration upon racemisation after 10 min; type: functional, organism-based; parameters: dose 1 mg/kg
Mus musculus [21] = species on record: Mus musculus; assay: Plasma lipid-lowering activity at a dosage of 0.005% in the diet in KKAy mice;LA denotes less than 10% reduction at this dosage; type: functional, organism-based; in short: as §3
Rattus norvegicus [22] = assay: Plasma concentrations of S(-)-64 at a dose of 1 mg/kg in Jc1SD rats after intravenous administration after 30 min; type: functional, organism-based; parameters: dose 1 mg/kg
Rattus norvegicus [23] = assay: Plasma concentrations of S(-)-64 at a dose of 1 mg/kg in Jc1SD rats after intravenous administration after 60 min; type: functional, organism-based; parameters: dose 1 mg/kg
Rattus norvegicus [24] = assay: Plasma concentrations of R(+)-64 at a dose of 1 mg/kg in Jc1SD rats after intravenous administration after 60 min; type: functional, organism-based; parameters: dose 1 mg/kg
Rattus norvegicus [25] = assay: Plasma concentrations of S(-)-64 at a dose of 1 mg/kg in Jc1SD rats after intravenous administration after 10 min; type: functional, organism-based; parameters: dose 1 mg/kg
Rattus norvegicus [26] = assay: Plasma concentrations of S(-)-64 at a dose of 1 mg/kg in Jc1SD rats after intravenous administration after 5 min; type: functional, organism-based; parameters: dose 1 mg/kg
Rattus norvegicus [27] = assay: Plasma concentrations of R(+)-64 at a dose of 1 mg/kg in Jc1SD rats after intravenous administration after 15 min; type: functional, organism-based; parameters: dose 1 mg/kg
Rattus norvegicus [28] = assay: Plasma concentrations of S(-)-64 at a dose of 1 mg/kg in Jc1SD rats after intravenous administration after 15 min; type: functional, organism-based; parameters: dose 1 mg/kg
Rattus norvegicus [29] = assay: Plasma concentrations of R(+)-64 at a dose of 1 mg/kg in Jc1SD rats after intravenous administration after 30 min; type: functional, organism-based; parameters: dose 1 mg/kg
Rattus norvegicus [30] = assay: Plasma concentrations of R(+)-64 at a dose of 1 mg/kg in Jc1SD rats after intravenous administration after 5 min; type: functional, organism-based; parameters: dose 1 mg/kg
Rattus norvegicus [31] = assay: Plasma concentrations of R(+)-64 at a dose of 1 mg/kg in Jc1SD rats after intravenous administration after 10 min; type: functional, organism-based; parameters: dose 1 mg/kg
Rattus norvegicus [32] = assay: Plasma concentrations of R(+)-64 at a dose of 1 mg/kg in Jc1SD rats after intravenous administration after 120 min; type: functional, organism-based; parameters: dose 1 mg/kg

`CCc1ccc(CCOc2ccc(CC3SC(=O)NC3=O)cc2)nc1.Cl` (centres undefined) [PIOGLITAZONE HYDROCHLORIDE] gave an ED25 (Mus musculus [1]) of 6 mg/kg/day and an ED25 (Rattus norvegicus [2]) of 0.5 mg/kg/day.

In the case of `Cc1oc(-c2ccccc2)nc1CCOc1ccc(CCCC2SC(=O)NC2=O)cc1` (centres undefined), the Activity [3] is reported as 26, the Activity [4] is reported as 42 and the Activity [5] is reported as 18. The Activity (Mus musculus [6]) was 35.

`Cc1sc(-c2ccccc2)nc1COc1ccc(CCCC2OC(=O)NC2=O)cc1` (single isomer, unassigned; (+)) showed an EC50 (RXR alpha/PPAR gamma) of 269 nM, an ED25 (Rattus norvegicus [7]) of 0.23 mg/kg/day and an ED25 (Mus musculus [8]) of 1.44 mg/kg/day.

`COc1cc(CCCC2OC(=O)NC2=O)ccc1OCc1nc(-c2ccco2)oc1C` (single isomer, unassigned; (-)) gave a Concentration (Rattus norvegicus [9]) of 0.04 µg/mL, a Concentration (Rattus norvegicus [10]) of 0.05 µg/mL and a Concentration (Rattus norvegicus [11]) of 0.07 µg/mL. For the same compound, the Concentration (Rattus norvegicus [12]) was 3.65 µg/mL, the Concentration (Rattus norvegicus [13]) was 1.61 µg/mL and the Concentration (Rattus norvegicus [14]) was 0.04 µg/mL. The Concentration (Rattus norvegicus [15]) was 0.04 µg/mL, the Concentration (Rattus norvegicus [16]) was 3.97 µg/mL and the Concentration (Rattus norvegicus [17]) was 2.94 µg/mL. The Concentration (Rattus norvegicus [18]) was 0.07 µg/mL, the Concentration (Rattus norvegicus [19]) was 4.78 µg/mL and the Concentration (Rattus norvegicus [20]) was 4.3 µg/mL.

With `Cc1oc(-c2ccccc2)nc1COc1ccc(CC2OC(=O)NC2=O)cc1` (centres undefined) the LA (Mus musculus [21]) was “Less than 10% reduction at this dosage” and the Activity [3] was 29.

Work on `COc1cc(CCCC2OC(=O)NC2=O)ccc1OCc1nc(-c2ccco2)oc1C` (stereo in doubt; (+)-64) yielded a Concentration (Rattus norvegicus [22]) of 0.02 µg/mL, a Concentration (Rattus norvegicus [23]) of 0.02 µg/mL and a Concentration (Rattus norvegicus [24]) of 3.19 µg/mL. It also gave a Concentration (Rattus norvegicus [25]) of 0.02 µg/mL, a Concentration (Rattus norvegicus [26]) of 0.02 µg/mL and a Concentration (Rattus norvegicus [27]) of 5.13 µg/mL. For the same compound, the Concentration (Rattus norvegicus [28]) was 0.02 µg/mL, the Concentration (Rattus norvegicus [29]) was 4.78 µg/mL and the Concentration (Rattus norvegicus [30]) was 6.46 µg/mL. The Concentration (Rattus norvegicus [31]) was 6.06 µg/mL and the Concentration (Rattus norvegicus [32]) was 1.46 µg/mL.
